Laboratory results from ChEMBL document CHEMBL1275372, “Conformationally restricted homotryptamines. Part 7: 3-cis-(3-aminocyclopentyl)indoles as potent selective serotonin reuptake inhibitors” (J Med Chem, 2010).
Activity calls are given as the source filed them. No cut-off for these calls is given here.

Experiments:
[1] = biological target: Sodium-dependent serotonin transporter (Homo sapiens, UniProt P31645); assay: Binding affinity to human SERT
[2] = biological target: Sodium-dependent noradrenaline transporter (Homo sapiens, UniProt P23975); assay: Binding affinity to human NET
[3] = biological target: T1, 5-hydroxytryptamine receptor 1A (Homo sapiens, UniProt P08908); assay: Binding affinity to 5HT1A receptor
T1 sequence (P08908 whole entry): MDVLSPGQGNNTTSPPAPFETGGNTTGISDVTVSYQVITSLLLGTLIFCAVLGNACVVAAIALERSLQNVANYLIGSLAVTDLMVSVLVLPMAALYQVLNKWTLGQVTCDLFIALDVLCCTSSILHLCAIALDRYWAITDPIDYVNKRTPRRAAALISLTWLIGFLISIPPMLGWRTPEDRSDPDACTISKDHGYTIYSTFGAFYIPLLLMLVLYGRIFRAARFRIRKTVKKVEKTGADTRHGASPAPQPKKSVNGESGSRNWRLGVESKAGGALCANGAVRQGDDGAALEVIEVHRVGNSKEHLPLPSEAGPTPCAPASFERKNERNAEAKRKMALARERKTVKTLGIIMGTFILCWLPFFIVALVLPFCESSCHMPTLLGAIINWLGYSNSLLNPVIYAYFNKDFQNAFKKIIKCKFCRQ

[4] = biological target: 5-hydroxytryptamine receptor 1B (Homo sapiens, UniProt P28222); assay: Binding affinity to 5HT1B receptor
[5] = biological target: 5-hydroxytryptamine receptor 2A (Homo sapiens, UniProt P28223); assay: Binding affinity to 5HT2A receptor
[6] = Half life in rat at 3 mg/kg, po by microdialysis method; type: ADME, organism-based; set-up: dose 3 mg/kg, route oral; details: in vivo
Summary of the method: (§1)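 Rats dosed orally at 3 mg/kg as part of the frontal-cortex microdialysis experiments. Drug levels in brain and plasma sampled at 2 h after dosing. Oral bioavailability, Tmax and half-life are reported from the same oral 3 mg/kg dosing in rat.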

[7] = biological target: 5-hydroxytryptamine receptor 7 (Homo sapiens, UniProt P34969); assay: Binding affinity to 5HT7 receptor
[8] = biological target: 5-hydroxytryptamine receptor 5A (Homo sapiens, UniProt P47898); assay: Binding affinity to 5HT5A receptor
[9] = Drug concentration in rat plasma at 3 mg/kg, po after 2 hrs by microdialysis method; type: ADME, organism-based; set-up: dose 3 mg/kg, route oral; summary of the method: as §1
[10] = biological target: 5-hydroxytryptamine receptor 2B (Homo sapiens, UniProt P41595); assay: Binding affinity to 5HT2B receptor
[11] = biological target: 5-hydroxytryptamine receptor 6 (Homo sapiens, UniProt P50406); assay: Binding affinity to 5HT6 receptor
[12] = Oral bioavailability in rat plasma at 3 mg/kg by microdialysis method; type: ADME, organism-based; summary of the method: as §1
[13] = biological target: Sodium-dependent dopamine transporter (Homo sapiens, UniProt Q01959); assay: Binding affinity to human DAT
[14] = biological target: 5-hydroxytryptamine receptor 4 (Homo sapiens, UniProt Q13639); assay: Binding affinity to 5HT4 receptor
Rattus norvegicus [15] = assay: Increase in extracellular serotonin levels in rat frontal cortex at 3 mg/kg, po by microdialysis method relative to untreated control; type: functional
Summary of the method: (§2)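 In vivo microdialysis in rat frontal cortex measuring extracellular serotonin. Oral doses were 1 and 3 mg/kg, with a reference SSRI at 5 mg/kg po; an iv arm used 1.0 mg/kg. Change is expressed as percent increase over vehicle-treated controls, with significance tested against vehicle.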

[16] = Tmax in rat at 3 mg/kg, po by microdialysis method; type: ADME, organism-based; set-up: dose 3 mg/kg, route oral; details: in vivo; summary of the method: as §1
D(1A) dopamine receptor = D(1A) dopamine receptor (Homo sapiens, UniProt P21728); assay: Binding affinity to dopamine D1
D(2) dopamine receptor = D(2) dopamine receptor (Homo sapiens, UniProt P14416); assay: Binding affinity to dopamine D2
[17] = biological target: T2, 5-hydroxytryptamine receptor 2C (Homo sapiens, UniProt P28335); assay: Binding affinity to 5HT2C receptor
T2 sequence (P28335 whole entry): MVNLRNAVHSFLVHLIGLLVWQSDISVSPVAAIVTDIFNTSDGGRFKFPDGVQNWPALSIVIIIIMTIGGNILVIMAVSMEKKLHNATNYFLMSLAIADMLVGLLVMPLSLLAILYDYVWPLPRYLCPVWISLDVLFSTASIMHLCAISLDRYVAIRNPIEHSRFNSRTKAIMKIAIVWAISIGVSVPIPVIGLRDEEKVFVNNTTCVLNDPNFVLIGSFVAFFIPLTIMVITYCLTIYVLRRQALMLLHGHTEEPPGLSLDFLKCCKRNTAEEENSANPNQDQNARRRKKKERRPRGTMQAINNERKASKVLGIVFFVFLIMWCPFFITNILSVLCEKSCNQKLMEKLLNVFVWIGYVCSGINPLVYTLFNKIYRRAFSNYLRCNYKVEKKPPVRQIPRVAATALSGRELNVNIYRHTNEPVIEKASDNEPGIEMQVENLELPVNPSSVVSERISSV

Rattus norvegicus [18] = assay: Increase in extracellular serotonin levels in rat frontal cortex at 5 mg/kg, po by microdialysis method relative to untreated control; type: functional, organism-based; set-up: dose 5 mg/kg; summary of the method: as §2
Brain = assay: Drug concentration in rat brain at 3 mg/kg, po after 2 hrs by microdialysis method; type: ADME, organism-based; set-up: dose 3 mg/kg, route oral; details: in vivo; summary of the method: as §1
Rattus norvegicus [19] = assay: Increase in extracellular serotonin levels in po dosed rat frontal cortex; type: functional, organism-based; summary of the method: as §2

Chain of Sodium-dependent serotonin transporter (P31645 whole entry): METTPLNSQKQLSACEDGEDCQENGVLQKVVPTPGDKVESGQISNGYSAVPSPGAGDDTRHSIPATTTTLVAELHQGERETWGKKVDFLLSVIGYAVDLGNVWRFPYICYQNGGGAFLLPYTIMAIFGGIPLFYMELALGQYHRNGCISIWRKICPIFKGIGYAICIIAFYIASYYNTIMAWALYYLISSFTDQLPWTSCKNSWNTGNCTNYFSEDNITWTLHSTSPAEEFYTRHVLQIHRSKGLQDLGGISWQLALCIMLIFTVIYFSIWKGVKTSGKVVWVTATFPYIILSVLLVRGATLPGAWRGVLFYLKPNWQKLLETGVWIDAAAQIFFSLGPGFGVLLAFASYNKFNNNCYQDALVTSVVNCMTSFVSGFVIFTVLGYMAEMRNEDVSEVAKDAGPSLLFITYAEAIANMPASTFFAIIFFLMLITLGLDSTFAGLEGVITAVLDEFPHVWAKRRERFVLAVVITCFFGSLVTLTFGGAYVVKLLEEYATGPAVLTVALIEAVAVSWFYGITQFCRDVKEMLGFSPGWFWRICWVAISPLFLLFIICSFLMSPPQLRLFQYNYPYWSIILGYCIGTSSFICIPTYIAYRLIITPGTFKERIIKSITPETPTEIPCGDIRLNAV
Chain of 5-hydroxytryptamine receptor 4 (Q13639 whole entry): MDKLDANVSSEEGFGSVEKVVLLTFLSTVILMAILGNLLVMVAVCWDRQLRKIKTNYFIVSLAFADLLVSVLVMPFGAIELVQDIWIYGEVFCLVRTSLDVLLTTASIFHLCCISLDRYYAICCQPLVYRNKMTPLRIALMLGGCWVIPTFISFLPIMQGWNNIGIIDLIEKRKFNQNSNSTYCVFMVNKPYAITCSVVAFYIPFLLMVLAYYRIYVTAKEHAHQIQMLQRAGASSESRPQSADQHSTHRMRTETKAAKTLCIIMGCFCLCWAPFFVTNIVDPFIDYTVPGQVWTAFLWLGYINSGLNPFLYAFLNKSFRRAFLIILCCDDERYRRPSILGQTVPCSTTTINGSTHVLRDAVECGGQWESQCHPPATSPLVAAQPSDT
Chain of 5-hydroxytryptamine receptor 2B (P41595 whole entry): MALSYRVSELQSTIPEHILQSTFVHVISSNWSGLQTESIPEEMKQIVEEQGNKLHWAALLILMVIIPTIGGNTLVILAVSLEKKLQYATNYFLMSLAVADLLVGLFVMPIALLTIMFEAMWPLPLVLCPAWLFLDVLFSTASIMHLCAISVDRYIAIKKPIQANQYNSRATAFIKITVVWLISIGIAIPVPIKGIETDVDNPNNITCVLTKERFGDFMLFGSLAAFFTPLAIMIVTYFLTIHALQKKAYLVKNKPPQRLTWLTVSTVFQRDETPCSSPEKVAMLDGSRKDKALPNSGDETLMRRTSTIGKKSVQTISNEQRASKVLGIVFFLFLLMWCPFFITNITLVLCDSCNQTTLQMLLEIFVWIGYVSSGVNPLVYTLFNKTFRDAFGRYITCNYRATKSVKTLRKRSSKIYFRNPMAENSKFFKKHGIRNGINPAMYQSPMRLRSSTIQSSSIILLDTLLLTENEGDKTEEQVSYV
Chain of Sodium-dependent noradrenaline transporter (P23975 whole entry): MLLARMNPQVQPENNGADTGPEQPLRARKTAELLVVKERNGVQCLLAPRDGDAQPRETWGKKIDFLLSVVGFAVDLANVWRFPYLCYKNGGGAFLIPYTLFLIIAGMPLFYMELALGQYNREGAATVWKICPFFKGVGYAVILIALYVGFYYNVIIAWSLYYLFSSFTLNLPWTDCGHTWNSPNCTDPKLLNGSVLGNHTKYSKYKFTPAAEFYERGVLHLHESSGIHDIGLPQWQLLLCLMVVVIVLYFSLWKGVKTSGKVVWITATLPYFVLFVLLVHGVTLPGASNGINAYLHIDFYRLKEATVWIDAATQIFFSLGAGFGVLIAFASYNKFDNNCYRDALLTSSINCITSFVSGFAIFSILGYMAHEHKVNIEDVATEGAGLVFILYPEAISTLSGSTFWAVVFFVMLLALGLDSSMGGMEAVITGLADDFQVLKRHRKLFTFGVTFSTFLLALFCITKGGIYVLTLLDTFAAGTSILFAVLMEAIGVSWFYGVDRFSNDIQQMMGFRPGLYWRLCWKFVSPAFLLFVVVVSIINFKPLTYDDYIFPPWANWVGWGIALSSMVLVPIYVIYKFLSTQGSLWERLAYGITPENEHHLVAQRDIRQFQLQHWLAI
Chain of Sodium-dependent dopamine transporter (Q01959 whole entry): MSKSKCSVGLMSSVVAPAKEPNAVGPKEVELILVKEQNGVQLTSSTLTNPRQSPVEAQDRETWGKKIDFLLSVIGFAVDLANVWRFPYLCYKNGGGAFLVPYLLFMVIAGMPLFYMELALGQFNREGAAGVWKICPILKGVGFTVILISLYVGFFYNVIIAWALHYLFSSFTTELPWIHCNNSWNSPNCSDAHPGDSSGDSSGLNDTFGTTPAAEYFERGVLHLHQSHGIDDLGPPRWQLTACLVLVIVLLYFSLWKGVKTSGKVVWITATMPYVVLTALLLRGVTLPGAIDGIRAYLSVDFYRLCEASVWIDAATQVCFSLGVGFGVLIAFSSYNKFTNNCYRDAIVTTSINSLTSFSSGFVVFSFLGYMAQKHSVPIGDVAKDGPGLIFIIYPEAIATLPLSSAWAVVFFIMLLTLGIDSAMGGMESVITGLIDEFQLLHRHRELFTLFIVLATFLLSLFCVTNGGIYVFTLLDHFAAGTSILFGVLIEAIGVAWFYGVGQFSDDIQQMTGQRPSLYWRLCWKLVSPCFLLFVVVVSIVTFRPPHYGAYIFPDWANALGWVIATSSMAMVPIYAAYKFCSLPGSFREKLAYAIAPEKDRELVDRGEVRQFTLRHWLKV
Chain of 5-hydroxytryptamine receptor 7 (P34969 whole entry): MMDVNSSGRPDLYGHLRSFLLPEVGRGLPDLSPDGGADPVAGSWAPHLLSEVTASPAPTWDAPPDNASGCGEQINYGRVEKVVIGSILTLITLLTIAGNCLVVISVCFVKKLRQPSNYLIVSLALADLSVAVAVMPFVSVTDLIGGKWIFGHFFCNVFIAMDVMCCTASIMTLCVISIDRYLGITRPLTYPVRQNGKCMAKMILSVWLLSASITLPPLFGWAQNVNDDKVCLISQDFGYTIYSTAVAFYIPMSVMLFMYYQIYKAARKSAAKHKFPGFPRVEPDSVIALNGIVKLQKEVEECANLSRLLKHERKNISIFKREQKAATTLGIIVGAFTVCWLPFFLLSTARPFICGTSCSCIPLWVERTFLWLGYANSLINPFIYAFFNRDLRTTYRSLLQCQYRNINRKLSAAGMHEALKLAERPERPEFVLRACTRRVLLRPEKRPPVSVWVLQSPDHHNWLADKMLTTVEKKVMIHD
Chain of 5-hydroxytryptamine receptor 1B (P28222 whole entry): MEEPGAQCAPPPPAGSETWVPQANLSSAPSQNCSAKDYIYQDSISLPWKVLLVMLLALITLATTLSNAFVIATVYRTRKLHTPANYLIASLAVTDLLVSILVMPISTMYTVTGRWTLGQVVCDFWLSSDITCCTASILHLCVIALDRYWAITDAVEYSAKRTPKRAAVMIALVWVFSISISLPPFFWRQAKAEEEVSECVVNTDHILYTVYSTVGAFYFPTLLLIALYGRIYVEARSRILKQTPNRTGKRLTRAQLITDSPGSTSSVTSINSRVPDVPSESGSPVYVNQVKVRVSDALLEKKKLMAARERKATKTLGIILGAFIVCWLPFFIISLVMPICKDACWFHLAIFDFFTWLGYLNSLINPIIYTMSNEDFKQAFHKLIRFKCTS
Chain of D(2) dopamine receptor (P14416 whole entry): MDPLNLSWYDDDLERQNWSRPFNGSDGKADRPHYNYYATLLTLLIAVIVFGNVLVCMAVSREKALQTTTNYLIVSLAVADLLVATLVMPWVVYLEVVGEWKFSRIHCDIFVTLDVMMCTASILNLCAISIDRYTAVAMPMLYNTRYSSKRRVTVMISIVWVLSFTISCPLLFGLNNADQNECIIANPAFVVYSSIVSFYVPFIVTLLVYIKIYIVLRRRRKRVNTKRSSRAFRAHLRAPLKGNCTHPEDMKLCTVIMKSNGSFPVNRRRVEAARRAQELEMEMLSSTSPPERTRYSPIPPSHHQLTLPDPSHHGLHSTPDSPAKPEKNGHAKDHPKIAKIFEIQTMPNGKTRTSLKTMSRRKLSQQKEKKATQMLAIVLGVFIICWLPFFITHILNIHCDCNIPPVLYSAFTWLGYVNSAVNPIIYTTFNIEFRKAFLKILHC
Chain of 5-hydroxytryptamine receptor 2A (P28223 whole entry): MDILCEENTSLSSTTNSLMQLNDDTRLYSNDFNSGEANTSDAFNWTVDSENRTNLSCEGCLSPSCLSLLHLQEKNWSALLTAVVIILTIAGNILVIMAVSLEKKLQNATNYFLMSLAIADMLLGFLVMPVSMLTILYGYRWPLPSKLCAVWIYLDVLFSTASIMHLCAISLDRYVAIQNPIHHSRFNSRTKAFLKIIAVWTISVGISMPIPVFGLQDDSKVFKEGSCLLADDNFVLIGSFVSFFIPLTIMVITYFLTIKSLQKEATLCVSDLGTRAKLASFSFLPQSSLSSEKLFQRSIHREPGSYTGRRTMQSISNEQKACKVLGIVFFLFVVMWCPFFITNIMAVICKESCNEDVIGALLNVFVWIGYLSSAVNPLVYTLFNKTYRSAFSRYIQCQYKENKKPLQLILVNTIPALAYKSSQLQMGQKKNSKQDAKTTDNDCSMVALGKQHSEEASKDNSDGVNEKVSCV
Chain of 5-hydroxytryptamine receptor 6 (P50406 whole entry): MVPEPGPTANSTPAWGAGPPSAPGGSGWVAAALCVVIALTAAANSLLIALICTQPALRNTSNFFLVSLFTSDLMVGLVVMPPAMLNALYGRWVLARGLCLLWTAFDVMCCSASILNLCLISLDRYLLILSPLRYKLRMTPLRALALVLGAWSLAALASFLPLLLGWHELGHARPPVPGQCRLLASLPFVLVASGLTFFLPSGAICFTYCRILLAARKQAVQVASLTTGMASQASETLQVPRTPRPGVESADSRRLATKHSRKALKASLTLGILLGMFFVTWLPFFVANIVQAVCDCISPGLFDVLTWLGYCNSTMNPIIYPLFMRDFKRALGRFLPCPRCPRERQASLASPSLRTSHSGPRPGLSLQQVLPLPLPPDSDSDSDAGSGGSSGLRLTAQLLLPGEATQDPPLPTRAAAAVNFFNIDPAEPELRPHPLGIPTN

With `CN(C)C1CCC(c2c[nH]c3ccc(Br)cc23)C1` (stereo not drawn) the IC50 [1] was 4.3 nM.

In the case of `CCN(CC)C1CCC(c2c[nH]c3ccc(C#N)cc23)C1` (stereo not drawn), the IC50 [1] is reported as 6.2 nM.

`CN(C)C1CCC(c2c[nH]c3cc(F)ccc23)C1` (stereo not drawn) gave an IC50 [1] of 5.1 nM.

Molecule `CN(CCc1ccccc1)C1CCC(c2c[nH]c3ccc(C#N)cc23)C1` (stereo not drawn) has an IC50 [1] of 6.2 nM.

With `CCN(C)C1CCC(c2c[nH]c3ccc(C#N)cc23)C1` (stereo not drawn) the IC50 [1] was 1.6 nM.

For `CN(C)C1CCC(c2c[nH]c3c(Br)cccc23)C1` (stereo not drawn), the IC50 [1] was 1.6 nM.

`N#Cc1ccc2[nH]cc(C3CCC(N4CCCCC4)C3)c2c1` (stereo not drawn) showed an IC50 [1] of 65 nM.

For `CN(C)[C@@H]1CC[C@@H](c2c[nH]c3ccc(C#N)cc23)C1`, the IC50 [1] was 1.3 nM.

Work on `CN(C)C1CCC(c2c[nH]c3cccc(F)c23)C1` (stereo not drawn) yielded an IC50 [1] of 31 nM.

In the case of `CCN(C)C1CCC(c2c[nH]c3ccc(F)cc23)C1` (stereo not drawn), the IC50 [1] is reported as 3.7 nM.

With `CCCNC1CCC(c2c[nH]c3ccc(C#N)cc23)C1` (stereo not drawn) the IC50 [1] was 30 nM.

`CN(C)C1CCC(c2c[nH]c3cc(Br)ccc23)C1` (stereo not drawn) gave an IC50 [1] of 9.6 nM.

Work on `CN(C)[C@H]1CC[C@@H](c2c[nH]c3ccc(C#N)cc23)C1` yielded an IC50 [1] of 0.38 nM.

`Fc1ccc2[nH]cc(C3CCC(N4CCCC4)C3)c2c1` (stereo not drawn) showed an IC50 [1] of 2.9 nM.

In the case of `CN(C)C1CCC(c2c[nH]c3ccc(C#N)cc23)C1` (stereo not drawn), the IC50 [1] is reported as 0.48 nM.

Molecule `CN(C)C1CCC(c2c[nH]c3cc(Cl)ccc23)C1` (stereo not drawn) has an IC50 [1] of 6.5 nM.

With `CN(C)[C@@H]1CC[C@@H](c2c[nH]c3ccc(F)cc23)C1` the IC50 [1] was 2.8 nM.

Molecule `N#Cc1ccc2[nH]cc(C3CCC(NCc4ccccc4)C3)c2c1` (stereo not drawn) has an IC50 [1] of 15 nM.

With `CCNC1CCC(c2c[nH]c3ccc(C#N)cc23)C1` (stereo not drawn) the IC50 [1] was 6.6 nM.

In the case of `CN(C)[C@H]1CC[C@H](c2c[nH]c3ccc(F)cc23)C1`, the IC50 [1] is reported as 5.9 nM.

With `N#Cc1ccc2[nH]cc(C3CCC(N4CCOCC4)C3)c2c1` (stereo not drawn) the IC50 [1] was 110 nM.

`CN(C)C1CCC(c2c[nH]c3c(Cl)cccc23)C1` (stereo not drawn) gave an IC50 [1] of 1.4 nM.

Work on `CN(C)[C@@H]1CC[C@H](c2c[nH]c3ccc(C#N)cc23)C1` yielded an IC50 [2] of 6.9 µM, an IC50 [3] of 1300 nM and an IC50 [4] of 340 nM. The IC50 [5] was 840 nM, the half-life [6] was 33 min and the IC50 [7] was greater than 1000 nM. For the same molecule, the IC50 [8] was greater than 1000 nM, the concentration at 2 h [9] was 820 nM and the IC50 [10] was greater than 10 µM. For the same molecule, the IC50 [11] was 37 nM, the bioavailability [12] was 51% and the IC50 [13] was 1300 nM. For the same molecule, the IC50 [14] was greater than 30 µM, the Activity (Rattus norvegicus [15]) was 150% and the IC50 [1] was 0.22 nM. It also gave a Tmax [16] of 1 h, an IC50 (D(1A) dopamine receptor) of 7.2 µM and an IC50 (D(2) dopamine receptor) greater than 30 µM. The IC50 [17] was greater than 10 µM, the Activity (Rattus norvegicus [18]) was “Active” and the Drug uptake (Brain) was 1000 nM. For the same molecule, the Activity (Rattus norvegicus [19]) was “Dose-dependent effect”.

For `N#Cc1ccc2[nH]cc(C3CCC(N4CCCC4)C3)c2c1` (stereo not drawn), the IC50 [1] was 3 nM.

`CCN(CC)C1CCC(c2c[nH]c3ccc(F)cc23)C1` (stereo not drawn) gave an IC50 [1] of 7.3 nM.

`CN(C)[C@H]1CC[C@H](c2c[nH]c3ccc(C#N)cc23)C1` showed an IC50 [1] of 0.97 nM.

With `N#Cc1ccc2[nH]cc(C3CCC(NCCc4ccccc4)C3)c2c1` (stereo not drawn) the IC50 [1] was 10 nM.

Molecule `N#Cc1ccc2[nH]cc(C3CCC(N4Cc5ccccc5C4)C3)c2c1` (stereo not drawn) has an IC50 [1] of 6.8 nM.

`N#Cc1ccc2[nH]cc(C3CCC(N4CCc5ccccc5C4)C3)c2c1` (stereo not drawn) gave an IC50 [1] of 6.5 nM.

`CN(C)[C@@H]1CC[C@H](c2c[nH]c3ccc(F)cc23)C1` (single isomer, unassigned) gave an IC50 [1] of 2.4 nM.

With `CNC1CCC(c2c[nH]c3ccc(C#N)cc23)C1` (stereo not drawn) the IC50 [1] was 8.5 nM.

With `N#Cc1ccc2[nH]cc(C3CCC(N)C3)c2c1` (stereo not drawn) the IC50 [1] was 32 nM.

`CN(C)C1CCC(c2c[nH]c3c(F)cccc23)C1` (stereo not drawn) showed an IC50 [1] of 3.3 nM.

In the case of `CN(Cc1ccccc1)C1CCC(c2c[nH]c3ccc(C#N)cc23)C1` (stereo not drawn), the IC50 [1] is reported as 5.3 nM.

In the case of `CN(C)C1CCC(c2c[nH]c3ccc(Cl)cc23)C1` (stereo not drawn), the IC50 [1] is reported as 3 nM.

Work on `CN(C)C1CCC(c2c[nH]c3cccc(Br)c23)C1` (stereo not drawn) yielded an IC50 [1] of 5.3 nM.

Molecule `CN(C)C1CCC(c2c[nH]c3ccc(F)cc23)C1` (stereo not drawn) has an IC50 [1] of 1.7 nM.
